Assay [1] concerns Mycobacterium tuberculosis. Description: Antimycobacterial activity against Mycobacterium tuberculosis H37Rv by agar dilution method. The format is functional. In general terms: Agar dilution tests growth on a series of plates holding different concentrations.
Assay [2] relates to Mycolicibacterium smegmatis. Description: Antimycobacterial activity against Mycobacterium smegmatis MC2 by agar dilution method. It is filed as functional.
In assay [3] the test system is Mycobacterium tuberculosis. Description: Antimycobacterial activity against Mycobacterium tuberculosis H37Rv ATCC 35801 infected in CD1 mouse assessed as bacterial load in lungs at 25 mg/kg, ip after 10 days. Particulars: route intraperitoneal. The format is functional. The essentials: (§1)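 Six-week-old female CD-1 mice, six per group, infected via caudal vein with approximately 10⁷ viable organisms. Intraperitoneal dosing at 25 mg/kg began 10 days post-inoculation and continued for 10 days. At 35 days post-infection, spleens and right lungs were homogenized and plated in serial 10-fold dilutions on 7H10 agar, incubated at 37 °C, 4 weeks. CFU compared with vehicle-treated controls.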

Assay [4] has as its system Mycobacterium tuberculosis. Nature of the assay: Antimycobacterial activity against Mycobacterium tuberculosis H37Rv ATCC 35801 infected in CD1 mouse assessed as bacterial load in spleen at 25 mg/kg, ip after 10 days. The format is functional. Particulars: route intraperitoneal. The essentials: as §1
The test system of assay [5] is Vero. Nature of the assay: Cytotoxicity against african green monkey Vero cells after 72 hrs by MTT assay. It is filed as cell-based. As to conditions: Chlorocebus sabaeus. (Formazan colour is commonly taken as a measure of viable cells.)
Assay [6] in a line: Selectivity index, ratio of IC50 for african green monkey Vero cells to MIC for mycobacterium. It is filed as functional. The essentials: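 Selectivity index taken as IC50/MIC. IC50 comes from Vero cells exposed to serial dilutions up to 62.5 µg/mL for 72 h, with viability read by MTT conversion to formazan. MIC comes from agar dilution in Middlebrook 7H11 with OADC at pH 7.40, run in duplicate, and is the lowest concentration giving complete growth inhibition.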

≈ marks a conversion by molar mass, not a printed value.

For orientation: MIC means the least concentration at which growth counts as inhibited. The IC50 is the concentration at which inhibition is half-maximal.

Regarding `CN1C/C(=C\c2ccc(F)cc2)C(=O)[C@]2(C1)[C@@H](c1ccc(F)cc1)[C@H](c1ccccc1)N[C@@]21C(=O)Nc2ccccc21` (racemic), the minimum inhibitory concentration (MIC) worked out at 0.07 mg/L (≈ 0.125 µM) in assay [1] and 0.69 mg/L (≈ 1.23 µM) in assay [2]. Further, the log10cfu in assay [3] is on record as 6.01; in assay [4], 5.2. Besides, in assay [5], the IC50 was determined as 111 µM. The “Selectivity Index” value in assay [6] was found to be 1634.
Turning to `NNC(=O)c1ccncc1` [ISONIAZID], the MIC in assay [1] is 0.36 mg/L (≈ 2.63 µM); in assay [2], 45.6 mg/L (≈ 332 µM). The log10cfu in assay [3] is on record as 5.61; in assay [4], 4.92.
As to `CN1C/C(=C\c2ccc(Cl)cc2Cl)C(=O)[C@]2(C1)[C@@H](c1ccc(Cl)cc1Cl)CN(C)[C@@]21C(=O)Nc2ccccc21` (racemic), the MIC was found to be 1.29 mg/L (≈ 2.15 µM) in assay [1] and 5.21 mg/L (≈ 8.66 µM) in assay [2]. Besides, in assay [5], the half-inhibitory concentration (IC50) was 104 µM.
Take `CN1C/C(=C\c2ccc(Cl)cc2Cl)C(=O)[C@]2(C1)[C@@H](c1ccc(Cl)cc1Cl)[C@H](c1ccccc1)N[C@@]21C(=O)Nc2ccccc21` (racemic): the MIC in assay [1] was found to be 2.35 mg/L (≈ 3.54 µM); in assay [2], 9.43 mg/L (≈ 14.2 µM). For the same molecule, the midpoint of inhibition in assay [5], the IC50, lay at 94.3 µM.
In the case of `CN1C/C(=C\c2ccc(Cl)cc2)C(=O)[C@]2(C1)[C@@H](c1ccc(Cl)cc1)CN(C)[C@@]21C(=O)Nc2ccccc21` (racemic), the MIC amounted to 2.93 mg/L (≈ 5.5 µM) in assay [1] and 5.88 mg/L (≈ 11 µM) in assay [2]. This molecule also yielded an IC50 in assay [5] of 117 µM.
`CN1C/C(=C\c2cccc3ccccc23)C(=O)[C@]2(C1)[C@@H](c1cccc3ccccc13)[C@@H]1CCCN1[C@@]21C(=O)Nc2ccccc21` (racemic): the MIC in assay [1] stood at 2.65 mg/L (≈ 4.49 µM); in assay [2], 10.6 mg/L (≈ 18 µM). In addition, half-maximal inhibition in assay [5] (IC50) was put at 106 µM.
As to `Cc1ccccc1/C=C1\CN(C)C[C@@]2(C1=O)[C@@H](c1ccccc1C)CN(C)[C@@]21C(=O)Nc2ccccc21` (racemic), the minimal inhibitory concentration (MIC) in assay [1] amounted to 0.39 mg/L (≈ 0.793 µM); in assay [2], 1.59 mg/L (≈ 3.23 µM). Also, the concentration for half-maximal inhibition (IC50) in assay [5] was determined as 127 µM.
`CN1C/C(=C\c2cccs2)C(=O)[C@]2(C1)[C@@H](c1cccs1)CN(C)[C@@]21C(=O)Nc2ccccc21` (racemic): the minimal inhibitory concentration (MIC) in assay [1] came to 1.64 mg/L (≈ 3.45 µM); in assay [2], 6.59 mg/L (≈ 13.9 µM). Further, in assay [5], the IC50 was determined as 132 µM.
As to `COc1ccc(/C=C2\CN(C)C[C@@]3(C2=O)[C@@H](c2ccc(OC)cc2)CN(C)[C@@]32C(=O)Nc3ccccc32)cc1` (racemic), the MIC was 0.75 mg/L (≈ 1.43 µM) in assay [1] and 2.98 mg/L (≈ 5.69 µM) in assay [2]. In assay [5], this molecule gave an IC50 of 120 µM.
The matching figures for `CN1C/C(=C\c2ccccc2Cl)C(=O)[C@]2(C1)[C@@H](c1ccccc1Cl)[C@H](c1ccccc1)N[C@@]21C(=O)Nc2ccccc21` (racemic): 2.63 mg/L (≈ 4.42 µM), 10.5 mg/L (≈ 17.7 µM) and 105 µM.

Source of the values: ChEMBL document CHEMBL1140053, “Discovery of antimycobacterial spiro-piperidin-4-ones: an atom economic, stereoselective synthesis, and biological intervention” (J Med Chem, 2008).
